Results published in the EternaBench riboswitch data.

Tested on: MS2 coat protein
Assay: apparent Kd, MS2 coat protein; higher = weaker binding; RNA-MaP array; FMN 200 µM where present
Method in brief: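 The apparent Kd is the median of filtered binding-curve fits, one per cluster, to green signal normalised to red-channel RNA signal and control-cluster median Fmax. The clusters were on Illumina sequencing chips, and stalled E. coli RNA polymerase had transcribed the designs on them. Titration used SNAP-549-labelled MS2 coat protein from 0.7 or 1.5 nM, doubling to 3 µM, without and then with constant ligand, in 100 mM Tris-HCl pH 7.5, 80 mM KCl, 4 mM MgCl2, BSA, DTT, yeast tRNA and Tween-20.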

[1] = designed as: ON switch for flavin mononucleotide, no ligand
[2] = ligand present: flavin mononucleotide, designed as: ON switch for flavin mononucleotide
[3] = designed as: OFF switch for flavin mononucleotide, no ligand
[4] = ligand present: flavin mononucleotide, designed as: OFF switch for flavin mononucleotide

Row | Sequence | apparent Kd [1] [nM] | apparent Kd [2] [nM] | apparent Kd [3] [nM] | apparent Kd [4] [nM]
1 | GGAGCACACCUUAACAUGAGGAUCACCCAUGUCAAAAGACAUGAGGAUAUGGAUCCGAAAAGGAUCCAGAAGGCAUGGUGCUCC | 188 | 11.9 | – | –
2 | GUUGCUACUGAGGAUAUUAUUCUACCCGACUGAUAAGAAGGCAGUACAUGAGGAUCACCCAUGUGGGUAGCCAG | – | – | 16.7 | 22.5
3 | AAGAGCGAUUCUCCCUUCCUACAUGAGGAUCACCCAUGUACGAGAAGGCGCCGUGUAUACAACGGUGAGGAUAUCGUGCGUUAC | – | – | 4.64 | 4.91
4 | UCACGGUAUGUAGGAUAUGCAUAGCAUUGCUAUGCAGAAGGACAUGAGGAUCACCCAUGUAUGUAUUCCAUACUAAUCCCGUGC | – | – | 6.01 | 6.03
5 | UGUUGUUGAUAGGAUAUACAGGUAGGAGUAGGAGUAGAAGGAUCUACAUGAGGAUCACCCAUGUAGGAGUGAGA | – | – | 16.1 | 17.7
6 | CUGAUGUUAGGAUAUCAGGUUGCGCGCGAAGGCGCGCGGCAUGAGAAGGAACAUGAGGAUCACCCAUGUGACGA | – | – | 39.7 | 148
7 | CUCUUACAUGAGGAUCACCCAUGUGAGGAUAUAGCGGCCUGAUGAGGGAUCAACAUCGCUAGAAGGUACUUGGG | – | – | 101 | 106
8 | UUUUAACAUGAGGAUCACCCAUGUGAGGAUAUCGAAAUUUAUAUUAAUAUUUAUUAAACGAGAAGGCACAUUUU | – | – | 82.2 | 80.7
9 | GCCUCACAUGAGGAUCACCCAUGUCAGGAUAUCUAAGGCGAAGUGCAAGCACCUCGUGAGAGAAGGGACGUCAA | – | – | 23.2 | 47.6
10 | CAGACCGGCGUAGGAUAUGUCGACAUGAGGAUCACCCAUGUAAACCUUGUCUGGUCCGGUGUGUGACAGAAGGAUGUCGGCCAU | – | – | 14.6 | 27.9
11 | UGGUACAUGGGAGGAUAUGGGACAUGAGGAUCACCCAUGUGAAAAUUAAAUAUGCCGAUAGGCAACUAGAAGGCCCAUGUACCU | 33.1 | 15.4 | – | –
12 | UUAAAUCAUGUAGGAUAUGCAUGGCGAAGCUACGCAGAAGGACAUGAGGAUCACCCAUGUUCUGGCUACCGAGUUCGGUGGCAA | – | – | 20.7 | 83.2
13 | CACCGUAACAGAGGAUAUGAUACAUGAGGAUCACCCAUGUAAUAAAUGAGAAUUUCGAAUGUACCUCAGAAGGCUGGAACCGGC | – | – | 45.7 | 96.6
14 | UAUUUUGAAGUAGGAUAUCAACACACAUGAGGAUCACCCAUGUUAGAUGUGGAUGUUGUAUGUUAUGAGAAGGACUUCGAUUCG | – | – | 20.6 | 76.4
15 | AGUAGAUCAGGAUAUACGUGAAAGGUCAAAGUGUCCCUUCUACAUGAGGAUCACCCAUGUAGAAGGGAUCUACA | – | – | 12.8 | 12.5
16 | CCGCCCUGGAGAGGAUAUGAUCCGUACUAAAGGUCAGAAGGCUCCGAGUUACAUGAGGAUCACCCAUGUAGGGCGGAAAAUAUG | 6.3 | 5.25 | – | –
17 | UUUUAACAUGAGGAUCACCCAUGUGAGGAUAUCGAAAUUUAUAUUUAUAUUUAUAUAACGAGAAGGCACAUUUU | – | – | 72.4 | 87.6
18 | AGGAAGUCAGGAUAUGCUGCUCGUCACUUGCGUGAUGAGUAGCAGAAGGGACAUGAGGAUCACCCAUGUAAAAA | – | – | 52.6 | 57.9
19 | GAUGAGGUAGGAUAUACGAGAAUAUAGGGUAGAUAUAUAACACAUGAGGAUCACCCAUGUAGAAGGACCAGUAG | – | – | 38.4 | 89.9

Row | Sequence | apparent Kd [1] [nM] | apparent Kd [2] [nM] | apparent Kd [3] [nM] | apparent Kd [4] [nM]
20 | AGCGGAGACAUGAGGAUCACCCAUGUCAGUGCCGGCGAUACCAGAAGGCCCGGCGGGCCUCGGCGGGAGGAUAUGGGUUCAACA | 51.8 | 14.9 | – | –
21 | CGACGAGUGGAGAAGGACUUUGACUAGCACAGGGUAGGAUAUCCACAUGAGGAUCACCCAUGUAGGAUACUUAUUGGGCCGCCU | – | – | 6.96 | 22.8
22 | GGGCUGGUAACAGGAUAUCGUGCCUGGCCGGAUUACAUGAGGAUCACCCAUGUCGUUGGAACCAACGAGAAGGGUUGCCUCCCA | 371 | 102 | – | –
23 | AGUGCGUAUGUGAGGAUAUGCUGGUCCUUGGCUCGGCAGAAGGCACAUGAGGAUCACCCAUGUGGUGUCGUACU | – | – | 239 | 47.1
24 | CUCAUGUGAGGAUAUCAGUAGUAAAAAAAUAAAAUUACUACUGAGAAGGCACAUGAGGAUCACCCAUGUGUCUU | – | – | 16.3 | 31.7
25 | GUCCUACAUGAGGAUCACCCAUGUGAGGAUAUGUGGUUAGCUGCUAGGUAGUUAGUAUGCAGAAGGUACGUGAA | – | – | 14.8 | 15.5
26 | UACAGACAUGAGGAUCACCCAUGUAAGGAUAUCGGUACCGAUGGCAUAAUCUGCUCGGCGAGAAGGUACAGUGU | – | – | 22.6 | 24.9
27 | GCAAAUUAGUGAGGAUAUACAUAAUUUAUUUCUGUAGAAGGCACAAACCUCAAGACAUGAGGAUCACCCAUGUGGUAUUUAAGC | – | – | 155 | 415
28 | UUUCUACAUGAGGAUCACCCAUGUCAACAAAGUCGAGGAUAUGGGCAUAUUAUCUUAUUUCCAGAAGGCGAUUUCU | 145 | 29.5 | – | –
29 | AAAACAUGAGGAUCACCCAUGUAAAGAUCGGUUAAUUAAAGUGAGGAUAUACAAAAUUUUAUAUAGUAGAAGGCACUGGGUACA | 30.2 | 33.4 | – | –
30 | UUAUUAUAUGUAGGAUAUGCAUAUUACUAUUGUGCAGAAGGACAUGAGGAUCACCCAUGUAUAUUAUUAUUAUAUAUUAUAUAU | – | – | 15.8 | 15.7
31 | UUUUUAUAAGAGAAGGAGGACUUCAUGAGGAUCACCCAUGUGUUAGUACUUAGGAUAUUUAAUAACAUGAGGAUCACCCAUGUC | 49.4 | 49.2 | – | –
32 | CCAGCUCGUGUUAGGAUAUCCAAGCUGCGGCUGGUGGAGAAGGGACAUGAGGAUCACCCAUGUAAUAAAGAAAA | – | – | 26.4 | 31.9
33 | CUCUUUUAAGGAUAUACAUGAGGAUCACCCAUGUGCAUAGGUAUGUCCGGGUCCUGGAGUAGAAGGUGGGACGG | – | – | 70.3 | 58.4
34 | GCUGCAUAGGCAGGAUAUGCAAAAGCAGAUGCAAAGCAUUUGUAAAACACAUGAGGAUCACCCAUGUAGAAGGGCCUGUGCAGU | – | – | 21.8 | 21.5
35 | UCCUGAUCGAGAGGUAGGAGUGGUAGAAGGCGACCGGUGCCAGAUGACAUGAGGAUCACCCAUGUCGAGGAUAUACCACUGAAU | – | – | 7.04 | 12.1
36 | AAAAAGUCAGGAUAUCGGAAAAAAAAAAAAAAAAAAAAAAACGAGAAGGGACAUGAGGAUCACCCAUGUAAAAA | – | – | 55.8 | 68.2
37 | GUGUACGUAGGAUAUACAUGAGGAUCACCCAUGUGAAUAAGAUAGAAUAAGAUAAAGUGUAGAAGGACGAGUGU | – | – | 37.3 | 30.5
38 | GACUUGCGCACAGGAUAUCCACGUAGCGGACGUGGAGAAGGGUGACAUGAGGAUCACCCAUGUACGUAAGUCUGGAUCACUUCC | 48.3 | 21.8 | – | –

Row | Sequence | apparent Kd [1] [nM] | apparent Kd [2] [nM] | apparent Kd [3] [nM] | apparent Kd [4] [nM]
39 | AACAGGUGAGGAUAUCGAACAACAACAACAACAACAACAAACGAGAAGGCACAUGAGGAUCACCCAUGUAAGAA | – | – | 20 | 17.5
40 | AAAAAGCGAGGAUAUACAUGAGGAUCACCCAUGUAAAAAAAAAGAGAUGAAACAUCAUGUAGAAGGCGCAAAAA | – | – | 211 | 134
41 | AAUGUACUCGGAGGAUAUCCCACAUGAGGAUCACCCAUGUGGGUCACUGAUUCUCGUAUCGUCCGGGAGAAGGCCGAGAACUGA | – | – | 34.6 | 111
42 | CGUAGGCCUCUCAACAUGAGGAUCACCCAUGUACGUGAAACGUAGGAUAUCACACAACUAAUGUGUGAGAAGGGCGCGCCGGAG | 126 | 124 | – | –
43 | UGCGGUAGAGGAUAUACGUAGAUACAGAUUCAUGUAGAACUACAUGAGGAUCACCCAUGUAGAAGGCUAUCGCU | – | – | 39.2 | 482
44 | GCCCUCGCUGAGGAUAUUAUCUGGUUCGAUUGAUAAGAAGGCAGUACAUGAGGAUCACCCAUGUGGUUCGUCCG | – | – | 76.7 | 363
45 | GUCAGCUCGUGAGGAUAUACAUGUGCUGGAGACAGCACUAAAGAUUUCACAUGAGGAUCACCCAUGUAGAAGGCACGAGCUGAU | – | – | 16.4 | 37.4
46 | ACAUCUAGAGGAUAUACAUGAGUGAUACACGUAUUUCCACUACAUGAGGAUCACCCAUGUAGAAGGCUAGAUGA | – | – | 50 | 16.9
47 | GUAUUUGAAGUAAGGAUAUGCCUCUGGAAACGGAGGUAGAAGGUACAUGAGGAUCACCCAUGUUUCUCUCUUGG | – | – | 16.9 | 27.3
48 | AAGUAGAUCCGAGGAUAUACAAGGCGGAAACGCUACAUGAGGAUCACCCAUGUAGAAGGCGGAUCUACAGGUACUAAAGUACCA | – | – | 5.84 | 10.5
49 | GCUGUCGCAUGAGGAUAUGGACUGCUUUGCAGUCCAGAAGGCAUGUCAAUAGACAUGAGGAUCACCCAUGUAGUUAAGACAGCA | 704 | 42.4 | – | –
50 | GUCAUACAUGAGGAUCACCCAUGUAAGGAUAUGCUAGCGGUCGGAAGAAUGACUGCUAGCAGAAGGUACAUGAU | – | – | 64.1 | 121
51 | AGAAACUACGAGAAGGACAUAUGACCAAGAACAAACAUGAGGAUCACCCAUGUAGGAUAUCGUAGUUUCAGGAUCGUGAGAUCA | – | – | 6.29 | 12.9
52 | UACCACGACAACGCGGUAUCACAUGAGGAUCACCCAUGUUCACAGGAUAUGCGAUAGCCAACGAAGCAGAAGGGUGAUUACUUA | 70.2 | 158 | – | –
53 | UUUAUGUGAGGAUAUACGAAUAGUAAGUAAGUAUUACAGACGUAGAAGGCACAUGAGGAUCACCCAUGUGAACC | – | – | 38.5 | 78
54 | AUUCAGUCAGGAUAUCGUUAAUUUAAUUGUUUGUUUUAGUUCGAGAAGGGACAUGAGGAUCACCCAUGUACUUU | – | – | 20.2 | 19.3
55 | AAAACUGCUCAGGAUAUUUGUGUGUCAGGGCAUAAAGAAGGGAGCACAUGAGGAUCACCCAUGUGUUGGGUUCC | – | – | 98.5 | 149
56 | UUCAGGGAUCAAGGAUAUCUAUAAACAUGCGGACAUGAGGAUCACCCAUGUUGAUUACCCAUGUGGGAGAAGGUGAACAUGAGG | 44.7 | 20.6 | – | –
